Calls of active or inactive are those of the source. The calls are words filed in the database; no cut-off is given here.
Columns and labels:
HepG2 [1] = test: Induction of apoptosis in human HepG2 cells assessed as late apoptotic cells at 0.020 uM after 24 hrs by Annexin V-FITC/propidium iodide staining based flow cytometric analysis (reference value: 2.93%); assay type: functional
Outline: (§1)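 HepG2 and HeLa cells were exposed to 0, 0.02, 0.040, 0.060, 0.080 and 0.10 µM for 6, 12 and 24 h. Cells were double-stained with Annexin V-FITC/PI and read by flow cytometry. Apoptotic rate was the percentage of FITC-positive cells, counting early plus late apoptotic.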

A549 = test: Growth inhibition of human A549 cells after 48 hrs by MTT assay; assay type: functional; conditions: A549, 48 h
Outline: (§2)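 Proliferation read-out; GI50 taken as the concentration giving 50% reduction of cancer cell proliferation.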

HeLa [2] = test: Cell cycle arrest in human HeLa cells assessed as accumulation at G2/M phase at 0.020 uM after 24 hrs by propidium iodide staining based flow cytometric analysis (reference value: 17.72%); assay type: functional
Outline: (§3)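 HepG2 and HeLa cells were exposed to 0, 0.020, 0.040, 0.060, 0.080 or 0.10 µM for 6, 12 or 24 h. DNA content was stained with propidium iodide and analysed by flow cytometry to give the percentage of cells in G0/G1, S and G2/M phases; sub-G1 cells were also recorded.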

[3] = Selectivity index, ratio of CC50 for HEK293T cells to GI50 for human A549 cells; assay type: toxicity; conditions: HEK293T cells and A549 cells, read-out: Selectivity Index
Outline: (§4)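 Ratio CC50/GI50: CC50 is the concentration reducing non-tumour 293T cell proliferation by 50%; GI50 is the concentration reducing cancer cell proliferation by 50%.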

HepG2 [4] = test: Cell cycle arrest in human HepG2 cells assessed as accumulation at S phase at 0.060 uM after 24 hrs by propidium iodide staining based flow cytometric analysis (reference value: 20.40%); assay type: functional; outline: as §3
HeLa [5] = test: Cell cycle arrest in human HeLa cells assessed as accumulation at G2/M phase at 0.060 uM after 24 hrs by propidium iodide staining based flow cytometric analysis (reference value: 17.72%); assay type: functional; outline: as §3
Bos taurus = species: Bos taurus; test: Inhibition of colchicine binding to calf brain tubulin preincubated for 1 hr followed by colchicine addition measured after 1 hr by UPLC-MS/MS analysis
HepG2 [6] = test: Cell cycle arrest in human HepG2 cells assessed as accumulation at G0/G1 phase at 0.080 uM after 24 hrs by propidium iodide staining based flow cytometric analysis (reference value: 55.63%); assay type: functional; outline: as §3
Mus musculus [7] = test: Toxicity in nude mouse xenografted with human HeLa cells assessed as body weight loss at 10 to 20 mg/kg, ip after 14 days; assay type: organism-based; conditions: in vivo, 336 h
[8] = Selectivity index, ratio of CC50 for HEK293T cells to GI50 for human HeLa cells; assay type: toxicity; conditions: HEK293T cells and HeLa cells, read-out: Selectivity Index; outline: as §4
HeLa [9] = test: Induction of apoptosis in human HeLa cells assessed as viable cells at 0.10 uM after 24 hrs by Annexin V-FITC/propidium iodide staining based flow cytometric analysis (reference value: 88.6%); assay type: functional; conditions: read-out: Activity; outline: as §1
HepG2 [10] = test: Induction of apoptosis in human HepG2 cells assessed as early apoptotic cells at 0.10 uM after 24 hrs by Annexin V-FITC/propidium iodide staining based flow cytometric analysis (reference value: 2.31%); assay type: functional; outline: as §1
HeLa [11] = test: Induction of apoptosis in human HeLa cells assessed as necrotic cells at 0.10 uM after 24 hrs by Annexin V-FITC/propidium iodide staining based flow cytometric analysis (reference value: 0.242%); assay type: functional; outline: as §1
HeLa [12] = test: Growth inhibition of human HeLa cells after 48 hrs by MTT assay; assay type: functional; outline: as §2
Tubulin (Homo sapiens) = Tubulin (Homo sapiens) (UniProt P68371+Q9H4B7+P0DPH7+P68366+Q13509+Q71U36+P04350+Q3ZCM7+P07437+P68363+Q9BQE3+Q6PEY2+Q13885+Q9BVA1+Q9BUF5); test: Inhibition of tubulin polymerization in human HeLa cells assessed as abnormal microtubule network formation at 0.04 to 0.1 uM after 12 hrs by DAPI staining based immunofluorescence confocal laser scanning microscopic analysis; assay type: cell-based
HeLa [13] = test: Cell cycle arrest in human HeLa cells assessed as accumulation at G2/M phase at 0.10 uM after 24 hrs by propidium iodide staining based flow cytometric analysis (reference value: 17.72%); assay type: functional; outline: as §3
HepG2 [14] = test: Cell cycle arrest in human HepG2 cells assessed as accumulation at G2/M phase after 6 to 24 hrs by propidium iodide staining based flow cytometric analysis; assay type: functional; outline: as §3
HeLa [15] = test: Cell cycle arrest in human HeLa cells assessed as accumulation at S phase at 0.080 uM after 24 hrs by propidium iodide staining based flow cytometric analysis (reference value: 17.46%); assay type: functional; outline: as §3
HeLa [16] = test: Induction of apoptosis in human HeLa cells assessed as viable cells at 0.040 uM after 24 hrs by Annexin V-FITC/propidium iodide staining based flow cytometric analysis (reference value: 88.6%); assay type: functional; conditions: read-out: Activity; outline: as §1
HepG2 [17] = test: Cell cycle arrest in human HepG2 cells assessed as accumulation at G2/M phase at 0.020 to 0.10 uM after 6 to 24 hrs by propidium iodide staining based flow cytometric analysis relative to control; assay type: functional; outline: as §3
HepG2 [18] = test: Cell cycle arrest in human HepG2 cells assessed as accumulation at G0/G1 phase at 0.10 uM after 24 hrs by propidium iodide staining based flow cytometric analysis (reference value: 55.63%); assay type: functional; outline: as §3
MCF7 = test: Growth inhibition of human MCF7 cells after 48 hrs by MTT assay; assay type: functional; conditions: MCF7, 48 h; outline: as §2
HepG2 [19] = test: Cell cycle arrest in human HepG2 cells assessed as accumulation at S phase at 0.080 uM after 24 hrs by propidium iodide staining based flow cytometric analysis (reference value: 20.40%); assay type: functional; outline: as §3
HepG2 [20] = test: Induction of apoptosis in human HepG2 cells assessed as necrotic cells at 0.020 uM after 24 hrs by Annexin V-FITC/propidium iodide staining based flow cytometric analysis (reference value: 0.270%); assay type: functional; outline: as §1
HeLa [21] = test: Cell cycle arrest in human HeLa cells assessed as accumulation at S phase at 0.060 uM after 24 hrs by propidium iodide staining based flow cytometric analysis (reference value: 17.46%); assay type: functional; outline: as §3
HepG2 [22] = test: Cell cycle arrest in human HepG2 cells assessed as accumulation at G2/M phase at 0.080 uM after 24 hrs by propidium iodide staining based flow cytometric analysis (reference value: 20.17%); assay type: functional; outline: as §3
HepG2 [23] = test: Cell cycle arrest in human HepG2 cells assessed as accumulation at S phase at 0.020 uM after 24 hrs by propidium iodide staining based flow cytometric analysis (reference value: 20.40%); assay type: functional; outline: as §3
Mus musculus [24] = test: Toxicity in nude mouse xenografted with human HeLa cells assessed as change in mouse spleen weight at 10 to 20 mg/kg, ip after 14 days; assay type: organism-based; conditions: in vivo, 336 h
[25] = Selectivity index, ratio of CC50 for HEK293T cells to GI50 for human HepG2 cells; assay type: toxicity; conditions: HEK293T cells and HepG2 cells, read-out: Selectivity Index; outline: as §4
HepG2 [26] = test: Cell cycle arrest in human HepG2 cells assessed as accumulation at G2/M phase at 0.020 uM after 24 hrs by propidium iodide staining based flow cytometric analysis (reference value: 20.17%); assay type: functional; outline: as §3

## COc1cccc(C2=NN(C(=O)c3ccc(C)nc3)C(c3cn(C)c4ccc(OC)cc34)C2)c1 (stereo not given)
HepG2 [1]
  Activity: 3.18%
A549
  GI50: 0.59 µM
HeLa [2]
  Activity: 21.23%
[3]
  selectivity ratio: 3 to 10
HepG2 [4]
  Activity: 22.17%
HeLa [5]
  Activity: 65.43%
Bos taurus
  inhibition: Active
HepG2 [6]
  Activity: 7.81%
Mus musculus [7]
  Activity: Non-Toxic
[8]
  selectivity ratio: 3 to 10
HeLa [9]
  viability at 0.1 µM: 58.2%
HepG2 [10]
  Activity: 18.5%
HeLa [11]
  Activity: 0.76%
HeLa [12]
  GI50: 0.034 µM
Tubulin (Homo sapiens)
  inhibition: Active
HeLa [13]
  Activity: 61.12%
HepG2 [14]
  Activity: Dose-dependent effect
HeLa [15]
  Activity: 9.17%
HeLa [16]
  viability at 0.04 µM: 84.5%
HepG2 [17]
  Activity: >60%
HepG2 [18]
  Activity: 8.57%
MCF7
  GI50: 0.09 µM
HepG2 [19]
  Activity: 28.38%
HepG2 [20]
  Activity: 0.771%
HeLa [21]
  Activity: 16.47%
HepG2 [22]
  Activity: 50.73%
HepG2 [23]
  Activity: 19.81%
Mus musculus [24]
  Activity: Non-Toxic
[25]
  selectivity ratio: 3 to 10
HepG2 [26]
  Activity: 24.3%
